The source of these data is ChEMBL document CHEMBL1122111, “Allergenic alpha-methylene-gamma-butyrolactones. Stereospecific syntheses of (+)- and (-)-gamma-methyl-alpha-methylene-gamma-butyrolactones. A study of the specificity of (+) and (-) enantiomers in inducing allergic contact dermatitis” (1982).

Common to all, as to format: functional
The species entered for assay [1] is Cavia porcellus. Description: Tested for its effect on guinea pigs sensitized with (R)-5-Methyl-3-methylene -dihydro -furan-2-one, Number of sensitive animals out of 8 tested. A digest of the protocol: (§1)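 Female albino Hartley guinea pigs (250–300 g) received three 0.1-mL intradermal nuchal injections on alternate days of a 1:1 FCA/saline emulsion with 5% (+)-enantiomer. After 2 weeks rest, 0.25 mL of 1% or 2% methylene chloride solution was deposited on a 2-cm2 circle and read every 24 h. Erythema/swelling was scored 0–3; av = summed intensities divided by animal number.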

For assay [2], the species on record is Cavia porcellus. Description: Tested for its effect on guinea pigs sensitized with (S)5-Methyl-3-methylene-dihydro- furan-2-one; Number of sensitive animals out of 8 tested. In short, it runs like this:
(§2)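 Albino female Hartley guinea pigs (250-300 g) got three 0.1 mL intradermal nuchal injections on alternate days of 1:1 FCA-saline emulsion with 5% enantiomer. After 2 weeks rest, 0.25 mL of 1% (enantiomers) or 1% or 2% (racemate) in methylene chloride was applied to a 2-cm2 area. Erythema/swelling scored 0-3 every 24 h; average = summed scores/animals.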

The species named for assay [3] is Cavia porcellus. Description: Tested for its effect on guinea pigs sensitized with (R)-5-Methyl-3-methylene -dihydro -furan-2-one,av is calculated by adding the test intensity and divided by the number of animals. A digest of the protocol: as §1
The species named for assay [4] is Cavia porcellus. Description: Tested for its effect on guinea pigs sensitized with (+/-)-5-Methyl-3-methylene-dihydro-furan-2-one, Number of sensitive animals out of 8 tested. A digest of the protocol:
(§3)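 Female albino Hartley guinea pigs (250–300 g), sensitized by three intradermal nuchal injections of 0.1 mL on alternate days. The emulsion was 1:1 FCA/saline with 10% racemate (5% of each antipode). After 2 weeks rest, 0.25 mL of 1% or 2% methylene chloride solution was applied to a 2-cm2 area. Reactions were scored 0–3 every 24 h; av = summed scores/animals.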

The species named for assay [5] is Cavia porcellus. Description: Tested for its effect on guinea pigs sensitized with (S)5-Methyl-3-methylene-dihydro- furan-2-one,av is calculated by adding the test intensity and divided by the number of animals. A digest of the protocol: as §2
The species named for assay [6] is Cavia porcellus. Description: Tested for its effect on guinea pigs sensitized with (+/-)-5-Methyl-3-methylene-dihydro-furan-2-one, av is calculated by adding the test intensity and divided by the number of animals. A digest of the protocol:
as §3

The species named for assay [7] is Cavia porcellus. Description: Tested for its effect on guinea pigs sensitized with (+/-)-5-Methyl-3-methylene-dihydro-furan-2-one,number of animals showing no reaction. In short, it runs like this: as §3
The species entered for assay [8] is Cavia porcellus. Description: Tested for its effect on guinea pigs sensitized with (R)-5-Methyl-3-methylene -dihydro -furan-2-one, number of animals showing erythema and swelling of the test area. A digest of the protocol: as §1
The species named for assay [9] is Cavia porcellus. Description: Tested for its effect on guinea pigs sensitized with (R)-5-Methyl-3-methylene -dihydro -furan-2-one,number of animals showing erythema covering the part of the test area. In short, it runs like this: as §2
For assay [10], the species on record is Cavia porcellus. Description: Tested for its effect on guinea pigs sensitized with (R)-5-Methyl-3-methylene -dihydro -furan-2-one,number of animals showing erythema covering the whole test area. A digest of the protocol:
as §2

For assay [11], the species on record is Cavia porcellus. Description: Tested for its effect on guinea pigs sensitized with (R)-5-Methyl-3-methylene -dihydro -furan-2-one,number of animals showing no reaction. In short, it runs like this: as §2
For assay [12], the species on record is Cavia porcellus. Description: Tested for its effect on guinea pigs sensitized with (S)5-Methyl-3-methylene-dihydro- furan-2-one number of animals showing erythema and swelling of the test area. In short, it runs like this:
as §2

The species entered for assay [13] is Cavia porcellus. Description: Tested for its effect on guinea pigs sensitized with (S)5-Methyl-3-methylene-dihydro- furan-2-one number of animals showing erythema covering the part of the test area. A digest of the protocol: as §2
Assay [14] is filed under the species Cavia porcellus. Description: Tested for its effect on guinea pigs sensitized with (S)5-Methyl-3-methylene-dihydro- furan-2-one number of animals showing no reaction. In short, it runs like this: as §2
For assay [15], the species on record is Cavia porcellus. Description: Tested for its effect on guinea pigs sensitized with (S)5-Methyl-3-methylene-dihydro- furan-2-onenumber of animals showing erythema covering the whole test area. A digest of the protocol: as §2
The species entered for assay [16] is Cavia porcellus. Description: Tested for its effect on guinea pigs sensitized with (+/-)-5-Methyl-3-methylene-dihydro-furan-2-one number of animals showing erythema and swelling of the test area. A digest of the protocol:
as §3

For assay [17], the species on record is Cavia porcellus. Description: Tested for its effect on guinea pigs sensitized with (+/-)-5-Methyl-3-methylene-dihydro-furan-2-one,number of animals showing erythema covering the part of the test area. A digest of the protocol:
as §3

The species named for assay [18] is Cavia porcellus. Description: Tested for its effect on guinea pigs sensitized with (+/-)-5-Methyl-3-methylene-dihydro-furan-2-one,number of animals showing erythema covering the whole test area. In short, it runs like this: as §3
The species entered for assay [19] is Cavia porcellus. Description: Tested for effect on guinea pigs sensitized with (+/-)-5-Methyl-3- methylene-dihydro-furan-2-one; Number of sensitive animals out of 8 tested. A digest of the protocol:
as §3

Assay [20] is filed under the species Cavia porcellus. Description: Tested for effect on guinea pigs sensitized with (R)5-Methyl-3- methylene-dihydro-furan-2-one; Number of sensitive animals out of 8 tested. In short, it runs like this:
as §1

For assay [21], the species on record is Cavia porcellus. Description: Tested for effect on guinea pigs sensitized with (R)-5-Methyl-3-methylene-dihydro-furan-2-one; Number of sensitive animals out of 8 tested. In short, it runs like this: as §1
Assay [22] is filed under the species Cavia porcellus. Description: Tested for effect on guinea pigs sensitized with (S)5-Methyl-3- methylene-dihydro-furan-2-one; Number of sensitive animals out of 8 tested. A digest of the protocol: (§4)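 Sensitization: female albino Hartley guinea pigs (250–300 g) were given three alternate-day 0.1-mL intradermal nuchal injections of 1:1 FCA/saline emulsion containing 5% (−)-enantiomer. Challenge after 2 weeks rest used 0.25 mL of 1% or 2% methylene chloride solution on a 2-cm2 area, read every 24 h. The scale was 0 (none) to 3 (erythema/swelling beyond area); av = summed scores/animals.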

Assay [23] is filed under the species Cavia porcellus. Description: Tested for effect on guinea pigs sensitized with (+/-)-5-Methyl-3- methylene-dihydro-furan-2-one and av is calculated by adding the test intensity and divided by the number of animals. In short, it runs like this: as §3
Assay [24] is filed under the species Cavia porcellus. Description: Tested for effect on guinea pigs sensitized with (R)5-Methyl-3- methylene-dihydro-furan-2-one and av is calculated by adding the test intensity and divided by the number of animals. A digest of the protocol: as §1
The species named for assay [25] is Cavia porcellus. Description: Tested for effect on guinea pigs sensitized with (S)5-Methyl-3- methylene-dihydro-furan-2-one and av is calculated by adding the test intensity and divided by the number of animals. A digest of the protocol: as §4
The species entered for assay [26] is Cavia porcellus. Description: Tested for effect on guinea pigs sensitized with (+/-)-5-Methyl-3- methylene-dihydro-furan-2-one; Number of sensitive animals. In short, it runs like this: as §3
Assay [27] is filed under the species Cavia porcellus. Description: Tested for effect on guinea pigs sensitized with (R)5-Methyl-3- methylene-dihydro-furan-2-one and number of animals showing erythema covering the part of the test area. A digest of the protocol:
as §1

The species entered for assay [28] is Cavia porcellus. Description: Tested for effect on guinea pigs sensitized with (R)5-Methyl-3- methylene-dihydro-furan-2-one and number of animals showing erythema covering the whole test area. In short, it runs like this: as §1
Assay [29] is filed under the species Cavia porcellus. Description: Tested for effect on guinea pigs sensitized with (+/-)-5-Methyl-3- methylene-dihydro-furan-2-one and number of animals showing erythema and swelling of the test area. In short, it runs like this:
as §3

For assay [30], the species on record is Cavia porcellus. Description: Tested for effect on guinea pigs sensitized with (+/-)-5-Methyl-3- methylene-dihydro-furan-2-one and number of animals showing erythema covering the part of the test area. In short, it runs like this: as §3
Assay [31] is filed under the species Cavia porcellus. Description: Tested for effect on guinea pigs sensitized with (+/-)-5-Methyl-3- methylene-dihydro-furan-2-one and number of animals showing erythema covering the whole test area. A digest of the protocol: as §3
The species entered for assay [32] is Cavia porcellus. Description: Tested for effect on guinea pigs sensitized with (+/-)-5-Methyl-3- methylene-dihydro-furan-2-one and number of animals showing no reaction. A digest of the protocol: as §3
The species entered for assay [33] is Cavia porcellus. Description: Tested for effect on guinea pigs sensitized with (R)5-Methyl-3 -methylene-dihydro-furan-2-one and number of animals showing erythema covering the part of the test area. In short, it runs like this: as §1
The species entered for assay [34] is Cavia porcellus. Description: Tested for effect on guinea pigs sensitized with (R)5-Methyl-3 -methylene-dihydro-furan-2-one and number of animals showing erythema covering the whole test area. A digest of the protocol: as §1
Assay [35] is filed under the species Cavia porcellus. Description: Tested for effect on guinea pigs sensitized with (S)5-Methyl-3 -methylene-dihydro-furan-2-one and number of animals showing erythema covering the whole test area. A digest of the protocol: as §4
The species entered for assay [36] is Cavia porcellus. Description: Tested for effect on guinea pigs sensitized with (S)5-Methyl-3- methylene-dihydro-furan-2-one and number of animals showing erythema covering the whole test area. In short, it runs like this:
as §4

For assay [37], the species on record is Cavia porcellus. Description: Tested for effect on guinea pigs sensitized with (S)5-Methyl-3- methylene-dihydro-furan-2-one and number of animals showing no reaction. In short, it runs like this:
as §4

“And” between values parts separate entries of the source, which are not always exact repeats. Identical values can stand only once.

`C=C1C[C@H](C)OC1=O`: the “No. of sensitive animals” value is given as 5 in the assay filed under Cavia porcellus [1], 8 in the assay filed under Cavia porcellus [2] and 8 in the assay listed under Cavia porcellus [4]. Moreover, the av in the assay filed under Cavia porcellus [3] is 0.4; in the assay filed under Cavia porcellus [5] it was 0.9; in the assay filed under Cavia porcellus [6] it was 1.8. For the same compound, the Skin tests intensity came out at 0 in the assay filed under Cavia porcellus [7]; 0 in the assay listed under Cavia porcellus [8]; 3 in the assay listed under Cavia porcellus [9]; 2 in the assay listed under Cavia porcellus [10]; 3 in the assay listed under Cavia porcellus [11]; 0 in the assay listed under Cavia porcellus [12]. The Skin tests intensity in the assay listed under Cavia porcellus [13] came to 1; in the assay listed under Cavia porcellus [14] it was 0; in the assay listed under Cavia porcellus [15], 7; in the assay filed under Cavia porcellus [16] it was 6; in the assay filed under Cavia porcellus [17], 0; in the assay filed under Cavia porcellus [18], 2.

In the case of `C=C1CC(C)OC1=O` (configuration not stated), the “No. of sensitive animals” value was 8 in the assay filed under Cavia porcellus [19]; 6 in the assay filed under Cavia porcellus [20]; 8 in the assay filed under Cavia porcellus [21]; 8 in the assay listed under Cavia porcellus [22]; 8 in the assay filed under Cavia porcellus [26]. The av in the assay filed under Cavia porcellus [23] is 1.8 and 1.5; in the assay filed under Cavia porcellus [24], 1.8 and 0.7; in the assay filed under Cavia porcellus [25], 1.9 and 0.9. The Skin tests intensity was 1 in the assay filed under Cavia porcellus [27]; 5 in the assay filed under Cavia porcellus [28]; 6 and 4 in the assay listed under Cavia porcellus [29]; 0 in the assay filed under Cavia porcellus [30]; 2 and 4 in the assay listed under Cavia porcellus [31]; 0 in the assay listed under Cavia porcellus [32]. Moreover, the Skin tests intensity in the assay listed under Cavia porcellus [33] turned out to be 0; in the assay listed under Cavia porcellus [34] it was 2; in the assay filed under Cavia porcellus [35] it was 1; in the assay filed under Cavia porcellus [36] it was 7; in the assay listed under Cavia porcellus [37] it was 0.
